Calls of active or inactive are those of the source.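 How the source made its calls: active means compound whose fitted half-maximal VEGF mRNA rise lies within ten times its top tested dose; inconclusive means flat response of 30 to 70% or a poor curve fit; inactive means the rest, including reverse-direction effects.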
Assays:
[1] = test system: U2OS VEGF mRNA induction, RT-PCR; test: HIF target gene expression activators – cell-based, U2OS, RT-PCR, dry powder, dose response (AID 488843)
Method in brief: (§1)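 System: U2OS osteosarcoma cells, VEGF-A transcript; input: 2,000 U2OS cells per well; times: 24 h pre-dosing growth, then 24 h exposure at 37 °C; measured by: multiplex TaqMan RT-qPCR, VEGF-A FAM, beta-actin VIC; control set: DMSO wells as negative reference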

[2] = as above; details: U2OS VEGF mRNA induction, RT-PCR; at 38 µM (top of the series)
Method in brief: as §1

Structure (SMILES) | AC50 [1] [µM] | activation (VEGF mRNA increase) [2]
CCCCNC(=O)c1cc(-c2ccccc2)on1 | 12.4 | –
O=C(Nc1ncc(-c2ccccc2)o1)c1cc(-c2ccccc2)on1 | – | 1.3% (inactive)
Cn1c(NC(=O)c2cc(-c3ccccc3)on2)nc2ccccc21 | – | 2.87% (inactive)
Cc1ccccc1CNc1nc(-c2ccccn2)nnc1-c1ccccc1 | 5.64 | –
c1ccc(CNc2nc(-c3ccccn3)nnc2-c2ccccc2)cc1 | 7.55 | –
Cn1c(-c2ccccc2)cnc1NC(=O)c1cc(-c2ccccc2)on1 | – | -1.36% (inactive)
Cc1cccc(Nc2nc(-c3ccccn3)nnc2-c2ccccc2)n1 | 12.9 | –
Cc1ccc(CNc2nc(-c3ccccn3)nnc2-c2ccccc2)cc1 | 3.46 | –
Cc1cccc(NC(=O)c2cc(-c3ccccc3)on2)n1 | – | -4.09% (inactive)
O=C(c1cc(-c2ccccc2)on1)N1CCC(CO)CC1 | – | 14.4% (inactive)
O=C(NCCCO)c1cc(-c2ccccc2)on1 | 22.3 | –
c1ccc(-c2nnc(-c3ccccn3)nc2Nc2cnc3ccccc3n2)cc1 | 4.81 | –
Cn1c(-c2ccccc2)cnc1Nc1nc(-c2ccccn2)nnc1-c1ccccc1 | 5.34 | –
O=C(NCCCCO)c1cc(-c2ccccc2)on1 | 8.59 | –
O=C(NCCCn1ccnc1)c1cc(-c2ccccc2)on1 | 16 | –
CN1CCN(C(=O)c2cc(-c3ccccc3)on2)CC1 | – | -1.09% (inactive)
O=C(Nc1ncc2ccccc2n1)c1cc(-c2ccccc2)on1 | – | 17.1% (inactive)
c1ccc(-c2nnc(-c3ccccn3)nc2N2CCN(c3ccncc3)CC2)cc1 | 7.31 | –
c1ccc(-c2nnc(-c3ccccn3)nc2NCC2CCCCC2)cc1 | 3.04 | –
O=C(Nc1ccc2ccccc2n1)c1cc(-c2ccccc2)on1 | 7.99 | –

Structure (SMILES) | AC50 [1] [µM] | activation (VEGF mRNA increase) [2]
O=C(NCc1ccccc1)c1cc(-c2ccccc2)on1 | – | 12.2% (inactive)
Cc1ccc(Nc2nc(-c3ccccn3)nnc2-c2ccccc2)cn1 | 8.83 | –
O=C(Nc1cnc2ccccc2c1)c1cc(-c2ccccc2)on1 | – | 3.98% (inactive)
O=C(c1cc(-c2ccccc2)on1)N1CCN(c2ccncc2)CC1 | – | 34.7% (inactive)
O=C(NCC1CCCCC1)c1cc(-c2ccccc2)on1 | – | -2.06% (inactive)
O=C(c1cc(-c2ccccc2)on1)N1CCC(N2CCOCC2)CC1 | – | 13% (inactive)
O=C(Nc1nc2ccccc2s1)c1cc(-c2ccccc2)on1 | – | 4.08% (inactive)
O=C(NCCCN1CCOCC1)c1cc(-c2ccccc2)on1 | 30.7 | –
O=C(NCCN1CCCCC1)c1cc(-c2ccccc2)on1 | – | 14.3% (inactive)
CN(C)c1nc(-c2ccccn2)nnc1-c1ccccc1 | 6.38 | –
CC(C)(C)CCNC(=O)c1cc(-c2ccccc2)on1 | – | 13.5% (inactive)
O=C(c1cc(-c2ccccc2)on1)N1CCc2cccnc21 | – | 5.19% (inactive)
CN1CCN(c2nc(-c3ccccn3)nnc2-c2ccccc2)CC1 | 8.76 | –
O=C(NC1CCc2ccccc2C1)c1cc(-c2ccccc2)on1 (centres undefined) | – | 14.2% (inactive)
CC(C)(C)CCNc1nc(-c2ccccn2)nnc1-c1ccccc1 | 3.58 | –
O=C(Nc1nc(-c2ccccc2)cs1)c1cc(-c2ccccc2)on1 | – | 3.91% (inactive)
Cc1cccc(CNC(=O)c2cc(-c3ccccc3)on2)c1 | – | 11.8% (inactive)
c1ccc(-c2csc(Nc3nc(-c4ccccn4)nnc3-c3ccccc3)n2)cc1 | 2.69 | –
C=CCNc1nc(-c2ccccn2)nnc1-c1ccccc1 | 7 | –
CN(C)CCNC(=O)c1cc(-c2ccccc2)on1 | – | 4% (inactive)

Structure (SMILES) | AC50 [1] [µM] | activation (VEGF mRNA increase) [2]
O=C(Nc1nnc(-c2ccccc2)s1)c1cc(-c2ccccc2)on1 | – | 3.52% (inactive)
O=C(NCCN1CCOCC1)c1cc(-c2ccccc2)on1 | 19.6 | –
Cc1ccc(CNC(=O)c2cc(-c3ccccc3)on2)cc1 | – | -3.43% (inactive)
Cc1ccccc1CNC(=O)c1cc(-c2ccccc2)on1 | – | 22.6% (inactive)
c1ccc(-c2nnc(-c3ccccn3)nc2NCCCN2CCOCC2)cc1 | 9.7 | –
c1ccc(-c2nnc(-c3ccccn3)nc2N2CCC(N3CCOCC3)CC2)cc1 | 8.46 | –
c1ccc(-c2nnc(-c3ccccn3)nc2Nc2nc3ccccc3s2)cc1 | 1.71 | –
O=C(NC1Cc2ccccc2C1)c1cc(-c2ccccc2)on1 | – | -0.187% (inactive)
OCCCNc1nc(-c2ccccn2)nnc1-c1ccccc1 | 10.7 | –
c1ccc(-c2cnc(Nc3nc(-c4ccccn4)nnc3-c3ccccc3)s2)cc1 | 4.96 | –
c1ccc(-c2nnc(-c3ccccn3)nc2NCC2CC2)cc1 | 8.4 | –
Cc1cccc(CNc2nc(-c3ccccn3)nnc2-c2ccccc2)c1 | 3.83 | –
O=C(Nc1cn2ccccc2n1)c1cc(-c2ccccc2)on1 | – | 20.3% (inactive)
O=C(c1cc(-c2ccccc2)on1)N1CCC(N2CCCC2)CC1 | – | 9.95% (inactive)
Cc1ccc(NC(=O)c2cc(-c3ccccc3)on2)cn1 | 38 | –
OCC1CCN(c2nc(-c3ccccn3)nnc2-c2ccccc2)CC1 | 11.1 | –
O=C(NCC1CC1)c1cc(-c2ccccc2)on1 | 14.4 | –
c1ccc(-c2nnc(Nc3nc(-c4ccccn4)nnc3-c3ccccc3)s2)cc1 | 2.81 | –
c1ccc(-c2nnc(-c3ccccn3)nc2NCCN2CCOCC2)cc1 | 8.52 | –

Source: PubChem BioAssay AID488843 (Broad Institute, 2010)
